Measured values taken from ChEMBL document CHEMBL4680104, “Structure-Based Optimization of Small-Molecule Inhibitors for the β-Catenin/B-Cell Lymphoma 9 Protein-Protein Interaction” (J Med Chem, 2018).
The source made the active and inactive calls. No cut-off for these calls is given here.

Legend:
HCT-116 = assay: Cytotoxicity in human HCT-116 cells assessed as reduction in cell viability incubated for 72 hrs by MTS assay; type: functional, cell-based; conditions: HCT-116, 72 h
Method in brief: (§1)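 Cells seeded at 5 × 10^3 cells/well, kept overnight at 37 °C, then exposed to inhibitors at various concentrations for 72 h. Viability read with a freshly mixed PMS (0.92 mg/mL) : MTS (2 mg/mL) reagent at 1:19, incubated 3 h at 37 °C, A490 measured. […] Triplicate; mean ± SD.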

SW480 [1] = assay: Cytotoxic activity in human SW480 cells at 800 uM incubated for 4 hrs by LDH release assay; type: cell-based; conditions: sw480, 4 h
Method in brief: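 SW480 cells were seeded at 2 × 10^4 cells/well and kept overnight at 37 °C. They were then exposed to a range of inhibitor concentrations for 4 h. LDH in the culture supernatant was measured with a diagnostic kit by absorbance at 490 nm. Percent cytotoxicity was calculated from experimental release against maximum release, with background subtracted. Run in triplicate.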

[2] = target: T1, beta-catenin-B-cell lymphoma 9 protein complex (Homo sapiens, UniProt P35222); assay: Inhibition of protein interaction between beta-catenin (unknown origin)/BCL9 in human SW480 cells transfected with beta-catenin assessed as reduction in Wnt/beta-catenin transactivation incubated for 24 hrs by Wnt-responsive TOP-Flash luciferase reporter assay; type: cell-based
T1 sequence (P35222 whole entry): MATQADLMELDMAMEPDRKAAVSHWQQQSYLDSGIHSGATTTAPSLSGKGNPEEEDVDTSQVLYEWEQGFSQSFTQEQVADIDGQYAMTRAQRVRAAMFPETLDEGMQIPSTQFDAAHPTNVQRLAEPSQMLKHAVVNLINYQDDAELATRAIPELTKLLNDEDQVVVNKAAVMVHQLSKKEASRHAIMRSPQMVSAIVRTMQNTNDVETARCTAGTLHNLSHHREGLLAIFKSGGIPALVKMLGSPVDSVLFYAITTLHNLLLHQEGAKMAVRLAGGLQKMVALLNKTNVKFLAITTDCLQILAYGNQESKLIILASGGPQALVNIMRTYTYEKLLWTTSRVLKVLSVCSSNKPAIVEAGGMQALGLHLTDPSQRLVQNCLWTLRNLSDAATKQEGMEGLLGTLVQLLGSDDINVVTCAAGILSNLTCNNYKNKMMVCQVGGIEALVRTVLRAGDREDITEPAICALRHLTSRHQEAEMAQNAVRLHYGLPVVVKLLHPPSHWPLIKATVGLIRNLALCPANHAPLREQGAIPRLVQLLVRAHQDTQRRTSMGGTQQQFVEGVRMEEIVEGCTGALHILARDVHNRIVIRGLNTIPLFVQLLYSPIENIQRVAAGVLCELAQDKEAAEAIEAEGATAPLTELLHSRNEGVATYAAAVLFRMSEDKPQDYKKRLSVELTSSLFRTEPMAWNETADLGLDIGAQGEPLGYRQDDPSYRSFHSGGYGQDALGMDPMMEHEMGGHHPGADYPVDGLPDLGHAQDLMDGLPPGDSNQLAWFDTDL
T1 sequence (O00512 whole entry): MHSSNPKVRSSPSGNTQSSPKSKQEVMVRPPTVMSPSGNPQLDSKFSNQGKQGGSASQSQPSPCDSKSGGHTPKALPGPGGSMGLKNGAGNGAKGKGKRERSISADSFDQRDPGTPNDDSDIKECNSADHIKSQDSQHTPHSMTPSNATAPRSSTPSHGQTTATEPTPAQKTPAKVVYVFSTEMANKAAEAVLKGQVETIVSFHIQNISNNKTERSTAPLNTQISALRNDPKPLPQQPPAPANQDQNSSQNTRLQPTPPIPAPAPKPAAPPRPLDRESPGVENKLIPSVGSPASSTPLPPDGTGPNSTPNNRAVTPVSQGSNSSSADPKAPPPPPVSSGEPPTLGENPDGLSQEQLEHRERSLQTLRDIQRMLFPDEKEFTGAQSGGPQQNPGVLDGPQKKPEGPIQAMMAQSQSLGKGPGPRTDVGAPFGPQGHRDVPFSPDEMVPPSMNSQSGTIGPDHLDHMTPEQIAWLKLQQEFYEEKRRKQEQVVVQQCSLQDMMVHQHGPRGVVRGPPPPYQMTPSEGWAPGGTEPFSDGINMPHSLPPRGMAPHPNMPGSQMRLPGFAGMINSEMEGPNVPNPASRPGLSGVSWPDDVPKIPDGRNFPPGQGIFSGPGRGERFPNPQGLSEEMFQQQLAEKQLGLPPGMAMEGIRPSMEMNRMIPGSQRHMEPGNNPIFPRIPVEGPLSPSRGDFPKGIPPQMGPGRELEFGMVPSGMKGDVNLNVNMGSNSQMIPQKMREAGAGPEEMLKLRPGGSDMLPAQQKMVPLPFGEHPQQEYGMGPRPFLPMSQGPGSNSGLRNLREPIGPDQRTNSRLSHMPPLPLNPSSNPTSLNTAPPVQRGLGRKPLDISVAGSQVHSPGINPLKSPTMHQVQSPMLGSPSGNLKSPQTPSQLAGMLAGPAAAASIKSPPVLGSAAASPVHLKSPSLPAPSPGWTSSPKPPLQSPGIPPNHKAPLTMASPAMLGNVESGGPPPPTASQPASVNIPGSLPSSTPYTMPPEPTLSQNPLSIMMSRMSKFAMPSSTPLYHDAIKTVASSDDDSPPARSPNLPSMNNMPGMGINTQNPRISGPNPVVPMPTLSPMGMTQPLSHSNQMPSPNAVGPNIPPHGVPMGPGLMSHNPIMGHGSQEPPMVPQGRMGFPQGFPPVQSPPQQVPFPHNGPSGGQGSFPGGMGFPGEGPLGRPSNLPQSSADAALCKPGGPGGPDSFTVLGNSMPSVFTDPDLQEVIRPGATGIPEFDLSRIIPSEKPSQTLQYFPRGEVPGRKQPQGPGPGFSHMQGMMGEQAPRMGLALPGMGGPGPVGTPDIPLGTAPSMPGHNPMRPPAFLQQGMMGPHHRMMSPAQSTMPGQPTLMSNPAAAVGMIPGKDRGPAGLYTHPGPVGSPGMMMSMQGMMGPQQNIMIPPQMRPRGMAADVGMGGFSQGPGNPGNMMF

SW480 [3] = assay: Cytotoxicity in human SW480 cells assessed as reduction in cell viability incubated for 72 hrs by MTS assay; type: functional, cell-based; conditions: SW480, 72 h; method in brief: as §1
[4] = target: T1, beta-catenin-B-cell lymphoma 9 protein complex; assay: Inhibition of protein interaction between C-terminal 6x-histidine tagged full-length beta-catenin (1 to 781 residues) (unknown origin)/N-terminal biotinylated human BCL9 ( 350 to 375 residues) incubated for 1 hr by Alpha-screen competitive inhibition assay; type: protein-complex assay
Method in brief: (§2)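 Full-length β-catenin (residues 1–781) with a C-terminal His6 tag was expressed in E. coli BL21(DE3) after IPTG induction at 20 °C. It was purified by Ni-NTA, anion-exchange and size-exclusion chromatography. For the assay, 40 nM β-catenin was preincubated for 30 min at 4 °C with 5 nM biotinylated BCL9 or 10 nM biotinylated E-cadherin. Inhibitor was then added for 1 h at 4 °C, followed by 10 μg/mL donor and acceptor beads for 1 h at 4 °C. IC50 was obtained by nonlinear fit and converted to Ki by the Nikolovska-Coleska method. Triplicate, mean ± SD.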

[5] = Inhibition of protein interaction between beta-catenin D145A mutant (unknown origin)/N-terminal biotinylated human BCL9 ( 350 to 375 residues) incubated for 1 hr by Alpha-screen competitive inhibition assay
A549 = assay: Cytotoxicity in human A549 cells assessed as reduction in cell viability incubated for 72 hrs by MTS assay; type: functional, cell-based; conditions: A549, 72 h; method in brief: as §1
[6] = Inhibition of protein interaction between beta-catenin K181A mutant (unknown origin)/N-terminal biotinylated human BCL9 ( 350 to 375 residues) incubated for 1 hr by Alpha-screen competitive inhibition assay
[7] = Inhibition of protein interaction between beta-catenin D145A/E155A mutant (unknown origin)/N-terminal biotinylated human BCL9 ( 350 to 375 residues) incubated for 1 hr by Alpha-screen competitive inhibition assay
MDA-MB-231 = assay: Cytotoxicity in human MDA-MB-231 cells assessed as reduction in cell viability incubated for 72 hrs by MTS assay; type: functional, cell-based; conditions: MDA-MB-231, 72 h
Method in brief: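 Triple-negative breast cancer line seeded at 5 × 10^3 cells/well, held overnight at 37 °C, then exposed to inhibitor over a concentration range for 72 h. Viability read out with a fresh 1:19 mix of PMS (0.92 mg/mL) and MTS (2 mg/mL), incubated 3 h at 37 °C, A490 measured.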

[8] = target: T1, beta-catenin-B-cell lymphoma 9 protein complex; assay: Inhibition of protein interaction between beta-catenin (unknown origin)/BCL9 in HEK293 cells transfected with beta-catenin assessed as reduction in Wnt/beta-catenin transactivation incubated for 24 hrs by Wnt-responsive TOP-Flash luciferase reporter assay; type: cell-based
Method in brief: (§3)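 HEK293 cells were cotransfected using FuGENE6 with 45 ng TOPFlash or FOPFlash reporter, 135 ng pcDNA3.1-β-catenin and 20 ng pCMV-RL normalization reporter. After 24 h in DMEM with 10% FBS at 37 °C, inhibitors or DMSO were added for 24 h. Reporter activity was read with a dual luciferase system, normalized, and compared with DMSO-treated cells. Triplicate.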

[9] = Inhibition of protein interaction between C-terminal 6x-histidine tagged full-length beta-catenin (1 to 781 residues) (unknown origin)/N-terminal biotinylated human E-cadherin (824 to 877 residues) incubated for 1 hr by Alpha-screen competitive inhibition assay; method in brief: as §2
[10] = target: T2, beta-catenin-B-cell lymphoma 9 protein complex (Homo sapiens) (UniProt P35222+O00512); assay: Inhibition of protein interaction between beta-catenin (unknown origin)/BCL9 in human HEK293 cells transfected with beta-catenin assessed as reduction in Wnt/beta-catenin transactivation incubated for 24 hrs by Wnt-responsive FOP-Flash luciferase reporter assay
[11] = target: T2, beta-catenin-B-cell lymphoma 9 protein complex (Homo sapiens); assay: Inhibition of protein interaction between beta-catenin (unknown origin)/BCL9 in HEK293 cells transfected with beta-catenin assessed as reduction in Wnt/beta-catenin transactivation incubated for 24 hrs by Wnt-responsive FOP-Flash luciferase reporter assay; type: cell-based; method in brief: as §3
[12] = Effect on HPRT mRNA expression in human SW480 cells at 5 uM incubated for 24 hrs by qPCR analysis relative to control; type: ADME, cell-based; conditions: read-out: FC
Method in brief: (§4)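 SW480 cells at 1 × 10^6/mL were treated with inhibitor for 24 h. Total RNA was extracted with TRIzol and cDNA made by first-strand synthesis. SYBR green qPCR used human HPRT primers, with CT values normalised to GAPDH as internal reference. Performed in triplicate.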

[13] = Effect on HPRT mRNA expression in human SW480 cells at 20 uM incubated for 24 hrs by qPCR analysis relative to control; type: ADME, cell-based; conditions: read-out: FC; method in brief: as §4
[14] = Effect on HPRT mRNA expression in human SW480 cells at 10 uM incubated for 24 hrs by qPCR analysis relative to control; type: ADME, cell-based; conditions: read-out: FC; method in brief: as §4

SMILES	IC50 [2]	Ki [4]	IC50 [8]	Ki [9]	inhibition [10]	inhibition [11]	IC50 (HCT-116)	Activity (SW480 [1])	IC50 (SW480 [3])	Ki [5]	IC50 (A549)	Ki [6]	Ki [7]	IC50 (MDA-MB-231)	fold induction at 5 µM [12]	fold induction at 20 µM [13]	fold induction at 10 µM [14]
Cl.Cl.O=C(O)c1cccc(-c2cc(NC(=O)c3ccc(O[C@H]4CCNC4)c(-c4ccc(F)c(F)c4)c3)ccc2O[C@H]2CCNC2)c1	368 µM	5.4 µM					> 400 µM	Non-Toxic	> 400 µM								
Cl.Cl.O=C(Nc1ccc(O[C@H]2CCNC2)c(-c2cccc(-c3nn[nH]n3)c2)c1)c1ccc(O[C@H]2CCNC2)c(-c2ccc(F)c(F)c2)c1		1 µM					190 µM	Non-Toxic	140 µM	6.5 µM	410 µM	4.9 µM	18 µM	92 µM			
Cl.Cl.NS(=O)(=O)c1ccc(-c2cc(NC(=O)c3ccc(O[C@H]4CCNC4)c(-c4ccc(F)c(F)c4)c3)ccc2O[C@H]2CCNC2)cc1	> 200 µM	5.6 µM	> 200 µM					Non-Toxic	220 µM								
Cl.Cl.Fc1ccc(-c2cc(-c3ccc4cc(O[C@H]5CCNC5)c(-c5ccc(F)c(F)c5)cc4n3)ccc2O[C@H]2CCNC2)cc1	12 µM		26 µM		Active	Active	9.6 µM	Non-Toxic	3.6 µM		23 µM			15 µM	0.369	0.0612	0.319

Further lines, with some results ahead:

IC50 [2]	Ki [4]	IC50 [8]	Ki [9]	inhibition [10]	inhibition [11]	SMILES	IC50 (HCT-116)	Activity (SW480 [1])	IC50 (SW480 [3])	Ki [5]	IC50 (A549)	Ki [6]	Ki [7]	IC50 (MDA-MB-231)	fold induction at 5 µM [12]	fold induction at 20 µM [13]	fold induction at 10 µM [14]
> 400 µM	12 µM					Cl.Cl.O=C(O)c1ccc(F)c(-c2cc(NC(=O)c3ccc(O[C@H]4CCNC4)c(-c4ccc(F)c(F)c4)c3)ccc2O[C@H]2CCNC2)c1	> 400 µM	Non-Toxic	> 400 µM								
391 µM	3.7 µM					Cl.Cl.O=C(O)c1ccc(-c2cc(NC(=O)c3ccc(O[C@H]4CCNC4)c(-c4ccc(F)c(F)c4)c3)ccc2O[C@H]2CCNC2)cc1	> 400 µM	Non-Toxic	> 400 µM								
	5.9 µM					CS(=O)(=O)Nc1cccc(-c2cc(NC(=O)c3ccc(O[C@H]4CCNC4)c(-c4ccc(F)c(F)c4)c3)ccc2O[C@H]2CCNC2)c1.Cl.Cl		Non-Toxic	95 µM								
43 µM		50 µM	> 915 µM	inactive	inactive	Cl.Cl.O=C(Nc1ccc(O[C@@H]2CCNC2)c(-c2cccc(-c3nn[nH]n3)c2)c1)c1ccc(O[C@H]2CCNC2)c(-c2ccc3ccsc3c2)c1	240 µM	Non-Toxic	150 µM		430 µM						
	4.6 µM					Cl.Cl.O=C(Nc1ccc(O[C@H]2CCNC2)c(-c2ccc(-c3nn[nH]n3)cc2)c1)c1ccc(O[C@H]2CCNC2)c(-c2ccc(F)c(F)c2)c1		Non-Toxic	86 µM								
